# From ChEMBL document CHEMBL5724801, “EUbOPEN Chemogenomics Library - Multiplex” (2024)
# “And” between values parts separate entries of the source, which are not always exact repeats. Equal entries are not always repeated.
# System: Fibroblast
# Assay: Multiplex assay against human fibroblast
# Assay type: toxicity, cell-based
# Summary of the method: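 Live cells were stained at seeding with Hoechst33342, BioTracker Green Microtubule Cytoskeleton Dye, MitoTracker Red and Annexin V Alexa Fluor 680, then imaged on a CQ1 microscope at 37°C and 5% CO2 after compound addition. CellPathfinder machine-learning gating split cells into Hoechst high-intensity objects or normal cells. Normal cells were split into healthy, pyknosed or fragmented nuclei, and pyknosed cells into mitotic or apoptotic. Tubulin, mitochondrial-mass and membrane-permeability phenotypes are per cents of healthy-nucleus cells.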
# [1] = 12 h, 1 µM, compound concentration 1 uM
# [2] = 12 h, 10 µM, compound concentration 10 uM
# [3] = 24 h, 1 µM, compound concentration 1 uM
# [4] = 24 h, 10 µM, compound concentration 10 uM
# [5] = 48 h, 1 µM, compound concentration 1 uM
# [6] = 48 h, 10 µM, compound concentration 10 uM
smiles,measurement,setting,value
CN1CCN(c2nc3cc(C(F)(F)F)ccc3n3cccc23)CC1.O=C(O)/C=C\C(=O)O.O=C(O)/C=C\C(=O)O,Population Apoptotic (%),[1],50% and 26%
same,Population Fragmented Nuclei (%),[1],18% and 24%
same,Population Healthy Nuclei (%),[1],71% and 46%
same,Population Hoechst High Intensity Objects (%),[1],0% and 6%
same,Population Membrane Permeable-Phenotype (%),[1],0% and 6%
same,Population Mitochondria Different-Phenotype (%),[1],5% and 4%
same,Population Mitotic Cells (%),[1],50% and 73%
same,Population Normal (%),[1],99% and 93%
same,Population Tubulin-Different-Phenotype (%),[1],27% and 47%
same,Total Cell Count,[1],146 and 107
same,Population Apoptotic (%),[2],40% and 60%
same,Population Fragmented Nuclei (%),[2],29% and 35%
same,Population Healthy Nuclei (%),[2],59% and 41%
same,Population Hoechst High Intensity Objects (%),[2],2% and 4%
same,Population Membrane Permeable-Phenotype (%),[2],0% and 4%
same,Population Mitochondria Different-Phenotype (%),[2],25% and 38%
same,Population Mitotic Cells (%),[2],59% and 40%
same,Population Normal (%),[2],97% and 95%
same,Population Pyknosed Nuclei (%),[2],10% and 22%
same,Population Tubulin-Different-Phenotype (%),[2],69% and 85%
same,Total Cell Count,[2],207 and 117
same,Population Apoptotic (%),[3],66% and 40%
same,Population Fragmented Nuclei (%),[3],16% and 35%
same,Population Healthy Nuclei (%),[3],72% and 42%
same,Population Hoechst High Intensity Objects (%),[3],1% and 6%
same,Population Membrane Permeable-Phenotype (%),[3],0% and 7%
same,Population Mitochondria Different-Phenotype (%),[3],2% and 7%
same,Population Mitotic Cells (%),[3],33% and 59%
same,Population Normal (%),[3],98% and 93%
same,Population Pyknosed Nuclei (%),[3],10% and 22%
same,Population Tubulin-Different-Phenotype (%),[3],23% and 43%
same,Total Cell Count,[3],142 and 104
same,Population Apoptotic (%),[4],77% and 63%
same,Population Fragmented Nuclei (%),[4],24% and 37%
same,Population Healthy Nuclei (%),[4],64% and 43%
same,Population Hoechst High Intensity Objects (%),[4],6% and 1%
same,Population Membrane Permeable-Phenotype (%),[4],0% and 6%
same,Population Mitochondria Different-Phenotype (%),[4],32%
same,Population Mitotic Cells (%),[4],22% and 36%
same,Population Normal (%),[4],93% and 98%
same,Population Pyknosed Nuclei (%),[4],10% and 19%
same,Population Tubulin-Different-Phenotype (%),[4],75% and 86%
same,Total Cell Count,[4],214 and 117
same,Population Apoptotic (%),[5],44% and 42%
same,Population Fragmented Nuclei (%),[5],25% and 37%
same,Population Healthy Nuclei (%),[5],63% and 40%
same,Population Hoechst High Intensity Objects (%),[5],2% and 3%
same,Population Membrane Permeable-Phenotype (%),[5],1% and 0%
same,Population Mitochondria Different-Phenotype (%),[5],2%
same,Population Mitotic Cells (%),[5],55% and 57%
same,Population Normal (%),[5],97% and 96%
same,Population Pyknosed Nuclei (%),[5],11% and 21%
same,Population Tubulin-Different-Phenotype (%),[5],22% and 57%
same,Total Cell Count,[5],162 and 102
same,Population Apoptotic (%),[6],77% and 63%
same,Population Fragmented Nuclei (%),[6],22% and 33%
same,Population Healthy Nuclei (%),[6],68% and 57%
same,Population Hoechst High Intensity Objects (%),[6],7% and 5%
same,Population Membrane Permeable-Phenotype (%),[6],0% and 1%
same,Population Mitochondria Different-Phenotype (%),[6],28% and 23%
same,Population Mitotic Cells (%),[6],22% and 36%
same,Population Normal (%),[6],92% and 94%
same,Population Pyknosed Nuclei (%),[6],9%
same,Population Tubulin-Different-Phenotype (%),[6],77% and 85%
same,Total Cell Count,[6],211 and 118
CN(C)C(=O)Cn1cc(-c2ccc(-c3nnc4ccccn34)cc2)cn1,Population Apoptotic (%),[1],57% and 55%
same,Population Fragmented Nuclei (%),[1],18% and 20%
same,Population Healthy Nuclei (%),[1],60% and 58%
same,Population Hoechst High Intensity Objects (%),[1],5%
same,Population Membrane Permeable-Phenotype (%),[1],1% and 7%
same,Population Mitochondria Different-Phenotype (%),[1],3% and 7%
same,Population Mitotic Cells (%),[1],42% and 44%
same,Population Normal (%),[1],94%
same,Population Pyknosed Nuclei (%),[1],21% and 20%
same,Population Tubulin-Different-Phenotype (%),[1],22% and 42%
same,Total Cell Count,[1],139 and 152
same,Population Apoptotic (%),[2],52% and 39%
same,Population Healthy Nuclei (%),[2],63% and 38%
same,Population Hoechst High Intensity Objects (%),[2],3% and 8%
same,Population Membrane Permeable-Phenotype (%),[2],0% and 15%
same,Population Mitochondria Different-Phenotype (%),[2],6% and 18%
same,Population Mitotic Cells (%),[2],47% and 60%
same,Population Normal (%),[2],96% and 91%
same,Population Pyknosed Nuclei (%),[2],28% and 29%
same,Population Tubulin-Different-Phenotype (%),[2],31% and 70%
same,Total Cell Count,[2],140 and 123
same,Population Apoptotic (%),[3],56% and 54%
same,Population Fragmented Nuclei (%),[3],23%
same,Population Healthy Nuclei (%),[3],60%
same,Population Hoechst High Intensity Objects (%),[3],0% and 4%
same,Population Membrane Permeable-Phenotype (%),[3],2% and 4%
same,Population Mitochondria Different-Phenotype (%),[3],1% and 3%
same,Population Mitotic Cells (%),[3],43% and 45%
same,Population Normal (%),[3],99% and 95%
same,Population Pyknosed Nuclei (%),[3],16%
same,Population Tubulin-Different-Phenotype (%),[3],25% and 41%
same,Total Cell Count,[3],144 and 142
same,Population Apoptotic (%),[4],65% and 26%
same,Population Healthy Nuclei (%),[4],65% and 40%
same,Population Hoechst High Intensity Objects (%),[4],5% and 9%
same,Population Membrane Permeable-Phenotype (%),[4],2% and 10%
same,Population Mitochondria Different-Phenotype (%),[4],5% and 6%
same,Population Mitotic Cells (%),[4],34% and 73%
same,Population Normal (%),[4],94% and 90%
same,Population Pyknosed Nuclei (%),[4],24% and 22%
same,Population Tubulin-Different-Phenotype (%),[4],25% and 71%
same,Total Cell Count,[4],140 and 126
same,Population Apoptotic (%),[5],58% and 42%
same,Population Fragmented Nuclei (%),[5],22% and 28%
same,Population Healthy Nuclei (%),[5],61% and 52%
same,Population Hoechst High Intensity Objects (%),[5],1% and 5%
same,Population Membrane Permeable-Phenotype (%),[5],4% and 6%
same,Population Mitochondria Different-Phenotype (%),[5],4% and 2%
same,Population Mitotic Cells (%),[5],41% and 57%
same,Population Normal (%),[5],98% and 94%
same,Population Pyknosed Nuclei (%),[5],16% and 18%
same,Population Tubulin-Different-Phenotype (%),[5],29% and 46%
same,Total Cell Count,[5],151 and 147
same,Population Apoptotic (%),[6],52% and 60%
same,Population Fragmented Nuclei (%),[6],16% and 44%
same,Population Healthy Nuclei (%),[6],66% and 47%
same,Population Hoechst High Intensity Objects (%),[6],2% and 3%
same,Population Membrane Permeable-Phenotype (%),[6],0% and 18%
same,Population Mitochondria Different-Phenotype (%),[6],2% and 8%
same,Population Mitotic Cells (%),[6],47% and 40%
same,Population Normal (%),[6],97% and 96%
same,Population Pyknosed Nuclei (%),[6],17% and 7%
same,Population Tubulin-Different-Phenotype (%),[6],38% and 73%
same,Total Cell Count,[6],137 and 131
